Results reported in ChEMBL document CHEMBL2407008, “Synthesis and biological evaluation of a new series of highly functionalized 7'-homo-anhydrovinblastine derivatives” (J Med Chem, 2013).
The source made the active and inactive calls. The rule behind the calls is not given here.

Tests used:
[1] = Inhibition of sheep brain tubulin polymerization by UV spectrophotometric analysis; design: species or system Ovis aries
How it was run: (§1)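 Sheep brain tubulin was mixed with compound in DMSO at 0 °C, then warmed to 37 °C. Assembly was followed as optical density at 350 nm. Maximum assembly rate was compared with a drug-free sample, and IC50 was derived from several concentrations. Vinorelbine IC50 was measured the same day on the same tubulin preparation.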

[2] = Cell cycle arrest in human U87MG cells assessed as accumulation at G2/M phase at 50 nM after 24 hrs by propidium iodide staining-based flow cytometric analysis; format: functional; settings: U-87MG ATCC
How it was run: (§2)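 U87-MG glioblastoma cells grown in DMEM with 10% FCS and L-glutamine, 37 °C, 5% CO2. Exponentially growing cells were treated for 24 h at two concentrations, or with DMSO. Cells were harvested, dissociated, PBS-washed, fixed in cold 70% ethanol and kept at −20 °C overnight. Staining used propidium iodide with RNase for 30 min, followed by flow-cytometric cell-cycle profiling.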

[3] = tested on: HCT-116; assay: Cytotoxicity against human HCT116 cells after 72 hrs by resazurin assay; format: functional, cell-based; settings: HCT-116, 72 h
How it was run: (§3)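 Cells were seeded at 2.5 × 10^3/well, cultured 24 h, then given compound in DMSO (<0.1%) at several concentrations for 72 h. Media: RPMI 1640/10% FCS for K562 and HCT116; DMEM/10% FCS for U87-MG; EGM2 with growth factors and 2% FCS for HUVEC. Resazurin was added for 1.5 h and fluorescence read (ex 560/em 590 nm). IC50 is the 50% fluorescence drop versus untreated cells. Run in triplicate.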

[4] = tested on: K562; assay: Cell cycle arrest in human K562 cells assessed as accumulation at G2/M phase at 50 nM after 24 hrs by propidium iodide staining-based flow cytometric analysis; format: functional
How it was run: (§4)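 K562 cells grown in RPMI 1640 with 10% FCS and 1% glutamine, 37 °C, 5% CO2. Exponentially growing cells were exposed for 24 h to compound at two concentrations, or to DMSO. Cells were then harvested, PBS-washed, fixed in cold 70% ethanol (30 min, +4 °C) and held at −20 °C overnight. DNA was stained with propidium iodide plus RNase for 30 min, and the profile was read by flow cytometry.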

[5] = Cell cycle arrest in human U87MG cells assessed as accumulation at G2/M phase at >50 nM after 24 hrs by propidium iodide staining-based flow cytometric analysis; format: functional; settings: U-87MG ATCC; how it was run: as §2
[6] = Cytotoxicity against human U87MG cells after 72 hrs by resazurin assay; format: functional, cell-based, U-87MG ATCC; settings: U-87 MG; how it was run: as §3
[7] = tested on: K562; assay: Cytotoxicity against human K562 cells after 72 hrs by resazurin assay; format: functional, cell-based; settings: K562, 72 h; how it was run: as §3
[8] = tested on: K562; assay: Cell cycle arrest in human K562 cells assessed as accumulation at G2/M phase at >50 nM after 24 hrs by propidium iodide staining-based flow cytometric analysis; format: functional; how it was run: as §4
[9] = tested on: HUVEC; assay: Cytotoxicity against HUVEC after 72 hrs by resazurin assay; format: cell-based; settings: Homo sapiens; how it was run: as §3
[10] = species on record: Ovis aries; assay: Ratio of compound IC50 to vinorelbine IC50 for sheep brain tubulin polymerization; how it was run: as §1
[11] = tested on: K562; assay: Cell cycle arrest in human K562 cells assessed as accumulation at G2/M phase at 10 nM after 24 hrs by propidium iodide staining-based flow cytometric analysis; format: functional; how it was run: as §4
[12] = Cell cycle arrest in human U87MG cells assessed as accumulation at G2/M phase at 5 nM after 24 hrs by propidium iodide staining-based flow cytometric analysis; format: functional; settings: U-87MG ATCC; how it was run: as §2
[13] = Cell cycle arrest in human U87MG cells assessed as accumulation at G2/M phase at >5 nM after 24 hrs by propidium iodide staining-based flow cytometric analysis; format: functional; settings: U-87MG ATCC; how it was run: as §2
[14] = tested on: K562; assay: Cell cycle arrest in human K562 cells assessed as accumulation at G2/M phase at >10 nM after 24 hrs by propidium iodide staining-based flow cytometric analysis; format: functional; how it was run: as §4

Compound	IC50 [1] [nM]	IC50 [3] [nM]	IC50 [6] [nM]	IC50 [7] [nM]	IC50 [9] [nM]	further results
CCC1=C[C@@H]2CN(/C=C(/C(=O)OCc3ccccc3)Cc3c([nH]c4ccccc34)[C@@](C(=O)OC)(c3cc4c(cc3OC)N(C)[C@H]3[C@@](O)(C(=O)OC)[C@H](OC(C)=O)[C@]5(CC)C=CCN6CC[C@]43[C@@H]65)C2)C1	> 100000	–	–	–	–	–
CCOC(=O)/C1=C/N2CC(CC)=C[C@H](C2)C[C@](C(=O)OC)(c2cc3c(cc2OC)N(C)[C@H]2[C@@](O)(C(=O)OC)[C@H](OC(C)=O)[C@]4(CC)C=CCN5CC[C@]32[C@@H]54)c2[nH]c3ccccc3c2C1	> 100000	–	–	–	–	–
CCC1=C[C@@H]2CN(C1)C[C@H](C(=O)OC)Cc1c([nH]c3ccccc13)[C@@](C(=O)OC)(c1cc3c(cc1OC)N(C)[C@H]1[C@@](O)(C(=O)OC)[C@H](OC(C)=O)[C@]4(CC)C=CCN5CC[C@]31[C@@H]54)C2	2500	18	7	15	8	Activity [2]: Active; Activity [4]: Active; Activity [5]: Active; Activity [8]: Active
CCC1=C[C@@H]2CN(C1)[C@H](C(=O)NCc1ccccc1)[C@H](C(=O)OC)Cc1c([nH]c3ccccc13)[C@@](C(=O)OC)(c1cc3c(cc1OC)N(C)[C@H]1[C@@](O)(C(=O)OC)[C@H](OC(C)=O)[C@]4(CC)C=CCN5CC[C@]31[C@@H]54)C2	2700	200	70	75	60	–
CCC1=C[C@@H]2CN(/C=C(/C(=O)OC)Cc3c([nH]c4ccccc34)[C@@](C(=O)OC)(c3cc4c(cc3OC)N(C)[C@H]3[C@@](O)(C(=O)OC)[C@H](OC(C)=O)[C@]5(CC)C=CCN6CC[C@]43[C@@H]65)C2)C1	18000	500	700	500	250	–
CCC1=C[C@@H]2CN(C1)Cc1c([nH]c3ccccc13)[C@@](C(=O)OC)(c1cc3c(cc1OC)N(C)[C@H]1[C@@](O)(C(=O)OC)[C@H](OC(C)=O)[C@]4(CC)C=CCN5CC[C@]31[C@@H]54)C2 [VINORELBINE]	700	35	2	20	2	–
CCC1=C[C@@H]2CN(C1)C[C@H](C(=O)OCc1ccccc1)Cc1c([nH]c3ccccc13)[C@@](C(=O)OC)(c1cc3c(cc1OC)N(C)[C@H]1[C@@](O)(C(=O)OC)[C@H](OC(C)=O)[C@]4(CC)C=CCN5CC[C@]31[C@@H]54)C2	> 100000	–	–	–	–	–
CCC1=C[C@@H]2CN(C1)/C(C(=O)NC(C)C)=C(/C(=O)OC)Cc1c([nH]c3ccccc13)[C@@](C(=O)OC)(c1cc3c(cc1OC)N(C)[C@H]1[C@@](O)(C(=O)OC)[C@H](OC(C)=O)[C@]4(CC)C=CCN5CC[C@]31[C@@H]54)C2	1600	2500	350	1500	700	Ratio IC50 [10]: 2
CCC1=C[C@@H]2CN(C1)[C@H](C(=O)NC(C)(C)C)[C@H](C(=O)OC)Cc1c([nH]c3ccccc13)[C@@](C(=O)OC)(c1cc3c(cc1OC)N(C)[C@H]1[C@@](O)(C(=O)OC)[C@H](OC(C)=O)[C@]4(CC)C=CCN5CC[C@]31[C@@H]54)C2	1100	300	80	250	70	Ratio IC50 [10]: 1.7
CCC1=C[C@@H]2CN(C1)/C(C(=O)OC)=C(/C(=O)OC)Cc1c([nH]c3ccccc13)[C@@](C(=O)OC)(c1cc3c(cc1OC)N(C)[C@H]1[C@@](O)(C(=O)OC)[C@H](OC(C)=O)[C@]4(CC)C=CCN5CC[C@]31[C@@H]54)C2	6000	500	700	1000	100	–
CCC1=C[C@@H]2CN(C1)[C@H](C(=O)OC)[C@H](C(=O)OC)Cc1c([nH]c3ccccc13)[C@@](C(=O)OC)(c1cc3c(cc1OC)N(C)[C@H]1[C@@](O)(C(=O)OC)[C@H](OC(C)=O)[C@]4(CC)C=CCN5CC[C@]31[C@@H]54)C2	8600	6	1.5	5	2.5	Activity [11]: Active; Activity [12]: Active; Activity [13]: Active; Activity [14]: Active
C=CCNC(=O)/C1=C(\C(=O)OC)Cc2c([nH]c3ccccc23)[C@@](C(=O)OC)(c2cc3c(cc2OC)N(C)[C@H]2[C@@](O)(C(=O)OC)[C@H](OC(C)=O)[C@]4(CC)C=CCN5CC[C@]32[C@@H]54)C[C@@H]2C=C(CC)CN1C2	3700	1800	3000	1000	2000	–
CCC1=C[C@@H]2CN(C1)/C(C(=O)NCc1ccccc1)=C(/C(=O)OC)Cc1c([nH]c3ccccc13)[C@@](C(=O)OC)(c1cc3c(cc1OC)N(C)[C@H]1[C@@](O)(C(=O)OC)[C@H](OC(C)=O)[C@]4(CC)C=CCN5CC[C@]31[C@@H]54)C2	10400	250	10	80	40	–
CC[C@]1(O)C[C@@H]2CN(CCc3c([nH]c4ccccc34)[C@@](C(=O)OC)(c3cc4c(cc3OC)N(C)[C@H]3[C@@](O)(C(=O)OC)[C@H](OC(C)=O)[C@]5(CC)C=CCN6CC[C@]43[C@@H]65)C2)C1 [VINBLASTINE]	2100	3.5	1	7	0.8	–
CCC1=C[C@@H]2CN(C1)/C(C(=O)NC(C)(C)C)=C(/C(=O)OC)Cc1c([nH]c3ccccc13)[C@@](C(=O)OC)(c1cc3c(cc1OC)N(C)[C@H]1[C@@](O)(C(=O)OC)[C@H](OC(C)=O)[C@]4(CC)C=CCN5CC[C@]31[C@@H]54)C2	10400	60	25	50	25	–
C=CCNC(=O)[C@@H]1[C@H](C(=O)OC)Cc2c([nH]c3ccccc23)[C@@](C(=O)OC)(c2cc3c(cc2OC)N(C)[C@H]2[C@@](O)(C(=O)OC)[C@H](OC(C)=O)[C@]4(CC)C=CCN5CC[C@]32[C@@H]54)C[C@@H]2C=C(CC)CN1C2	4900	45	10	50	25	–
CCC1=C[C@@H]2CN(C1)[C@H](C(=O)NC(C)C)[C@H](C(=O)OC)Cc1c([nH]c3ccccc13)[C@@](C(=O)OC)(c1cc3c(cc1OC)N(C)[C@H]1[C@@](O)(C(=O)OC)[C@H](OC(C)=O)[C@]4(CC)C=CCN5CC[C@]31[C@@H]54)C2	500	100	20	60	150	Ratio IC50 [10]: 0.6
CCOC(=O)[C@@H]1Cc2c([nH]c3ccccc23)[C@@](C(=O)OC)(c2cc3c(cc2OC)N(C)[C@H]2[C@@](O)(C(=O)OC)[C@H](OC(C)=O)[C@]4(CC)C=CCN5CC[C@]32[C@@H]54)C[C@@H]2C=C(CC)CN(C2)C1	> 100000	–	–	–	–	–
